Laboratory results from ChEMBL document CHEMBL1156871, “Nonpeptidic tetrafluorophenoxymethyl ketone cruzain inhibitors as promising new leads for Chagas disease chemotherapy” (J Med Chem, 2010).
Calls of active or inactive are those of the source. The calls are words filed in the database; no cut-off is given here.

What was measured:
Trypanosoma cruzi [1] = test: Antitrypanosomal activity against Trypanosoma cruzi Y strain infected in BESM cells assessed as reduction of parasite number after 72 hrs; format: functional, organism-based
How it was run: (§1)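 BESM cells in RPMI-1640 with 5% heat-inactivated FCS (37 °C, 5% CO2) infected with Y-strain trypomastigotes, then given fresh medium with inhibitor at 0, 0.3, 1, 3 and 10 μM for 72 h. Fixed in 4% paraformaldehyde and stained with DAPI (0.1 μg/mL), then imaged. Nuclei were sorted by size: host >150 μm², parasite 2-4 μm². The parasite/host nuclei ratio gave the IC50, and the loss of host nuclei gave cytotoxicity. Duplicate or triplicate runs averaged.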

[2] = Cytotoxicity against BEMS cells; format: cell-based; conditions: Bos taurus; how it was run: as §1
Trypanosoma cruzi [3] = test: Antitrypanosomal activity against Trypanosoma cruzi trypomastigotes infected in C3H mouse assessed as acute chagas disease symptoms at 20 mg/kg, ip bid for 27 days; format: functional, organism-based; set-up: dose 20 mg/kg
How it was run: (§2)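 Female C3H mice (mean 22 g) infected ip with 1.2 × 10⁶ tissue-culture trypomastigotes. From 24 h post-infection, treated (n=5) with 20 mg/kg ip b.i.d. for 27 days in 70% DMSO:30% water, prepared daily; untreated controls n=3. Mice were sacrificed at day 77 post-infection for symptom scoring and histopathology of heart, skeletal muscle, liver, spleen and colon.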

Trypanosoma cruzi [4] = test: Antitrypanosomal activity against Trypanosoma cruzi trypomastigotes infected in C3H mouse assessed as infection in heart at 20 mg/kg, ip bid for 27 days; format: functional, organism-based; set-up: dose 20 mg/kg; how it was run: as §2
Trypanosoma cruzi [5] = test: Antitrypanosomal activity against Trypanosoma cruzi trypomastigotes infected in C3H mouse assessed as infection in skeletal muscle at 20 mg/kg, ip bid for 27 days; format: functional, organism-based; set-up: dose 20 mg/kg; conditions: Muscle tissue; how it was run: as §2
Trypanosoma cruzi [6] = test: Antitrypanosomal activity against Trypanosoma cruzi trypomastigotes infected in C3H mouse assessed as infection in liver at 20 mg/kg, ip bid for 27 days; format: functional, organism-based; set-up: dose 20 mg/kg; how it was run: as §2
Trypanosoma cruzi [7] = test: Antitrypanosomal activity against Trypanosoma cruzi trypomastigotes infected in C3H mouse assessed as infection in spleen at 20 mg/kg, ip bid for 27 days; format: functional, organism-based; set-up: dose 20 mg/kg; how it was run: as §2
Trypanosoma cruzi [8] = test: Antitrypanosomal activity against Trypanosoma cruzi trypomastigotes infected in C3H mouse assessed as infection in colon at 20 mg/kg, ip bid for 27 days; format: functional, organism-based; set-up: dose 20 mg/kg; how it was run: as §2
Mus musculus = test: Toxicity in Trypanosoma cruzi trypomastigotes infected mouse model at 20 mg/kg, ip bid for 27 days; conditions: in vivo, 648 h
Trypanosoma cruzi [9] = test: Antitrypanosomal activity against Trypanosoma cruzi trypomastigotes infected mouse model assessed as chagas disease symptoms at 20 mg/kg, ip bid for 27 days measured after 77 days of post infection
[10] = target: Cruzipain (Trypanosoma cruzi) (UniProt P25779); test: Ratio of kinact to Ki for Trypanosoma cruzi cruzain
[11] = target: Cruzipain (Trypanosoma cruzi) (UniProt P25779); test: (§3) Inhibition of Trypanosoma cruzi cruzain
Cruzipain = Cruzipain (Trypanosoma cruzi, UniProt P25779); test: as §3
Cruzipain, sequence (P25779 whole entry): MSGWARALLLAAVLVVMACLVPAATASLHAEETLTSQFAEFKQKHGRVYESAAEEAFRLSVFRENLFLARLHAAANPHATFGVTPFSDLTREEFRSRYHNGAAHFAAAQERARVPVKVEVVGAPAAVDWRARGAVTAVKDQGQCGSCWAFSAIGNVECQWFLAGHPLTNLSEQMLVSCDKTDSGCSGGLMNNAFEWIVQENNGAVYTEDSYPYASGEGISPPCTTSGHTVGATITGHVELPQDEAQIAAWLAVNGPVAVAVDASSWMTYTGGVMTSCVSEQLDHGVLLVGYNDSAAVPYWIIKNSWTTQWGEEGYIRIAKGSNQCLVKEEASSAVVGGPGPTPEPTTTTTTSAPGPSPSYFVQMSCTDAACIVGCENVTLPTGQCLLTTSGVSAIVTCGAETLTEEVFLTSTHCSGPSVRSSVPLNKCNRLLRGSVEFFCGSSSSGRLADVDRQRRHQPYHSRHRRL

Cruzipain (Trypanosoma cruzi), sequence (P25779 123-467 limits assumed): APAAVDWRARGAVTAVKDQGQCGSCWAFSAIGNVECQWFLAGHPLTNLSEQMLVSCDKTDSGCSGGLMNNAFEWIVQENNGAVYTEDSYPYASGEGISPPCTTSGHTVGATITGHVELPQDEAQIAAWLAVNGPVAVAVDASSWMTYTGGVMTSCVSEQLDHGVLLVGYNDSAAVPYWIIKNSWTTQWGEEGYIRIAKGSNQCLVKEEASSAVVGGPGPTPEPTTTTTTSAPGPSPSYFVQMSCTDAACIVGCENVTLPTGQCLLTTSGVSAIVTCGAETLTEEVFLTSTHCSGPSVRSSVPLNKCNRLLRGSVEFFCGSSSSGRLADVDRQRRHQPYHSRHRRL

Row | Compound | IC50 (Trypanosoma cruzi [1]) | Ratio [10] | Kinact [11] | Ki (Cruzipain) | IC50 [2] | Activity (Trypanosoma cruzi [3]) | Activity (Trypanosoma cruzi [4]) | Activity (Trypanosoma cruzi [5]) | Activity (Trypanosoma cruzi [6]) | Activity (Trypanosoma cruzi [7]) | Activity (Trypanosoma cruzi [8]) | Activity (Mus musculus) | Activity (Trypanosoma cruzi [9])
1 | CCCCC(C(=O)COc1c(F)c(F)cc(F)c1F)n1cc([C@@](C)(NCc2ccc3ncccc3c2)C(C)C)nn1 (some centres undefined) | 5.1 µM | – | – | – | > 10 µM | Non-toxic | Active | inactive | Active | Active | Active | Non-toxic | Active
2 | CCCCC(C(=O)COc1c(F)c(F)cc(F)c1F)n1cc([C@](C)(CC(C)C)NCc2ccc3ncccc3c2)nn1 (some centres undefined) | 3.1 µM | 657000 M⁻¹ s⁻¹ | 0.036 s⁻¹ | 0.1 µM | > 10 µM | – | – | – | – | – | – | – | –
3 | CCCCC(C(=O)COc1c(F)c(F)cc(F)c1F)n1cc([C@@](C)(NCc2ccc3ncccc3c2)C2CC2)nn1 (some centres undefined) | 4.3 µM | 179000 M⁻¹ s⁻¹ | 0.089 s⁻¹ | 0.94 µM | > 10 µM | – | – | – | – | – | – | – | –
4 | CCCCC(C(=O)COc1c(F)c(F)cc(F)c1F)n1cc([C@@](C)(NCc2ccc3ncccc3c2)C2CCCC2)nn1 (some centres undefined) | 4.2 µM | – | – | 0.11 µM | 10 µM | – | – | – | – | – | – | – | –
5 | CCCCC(C(=O)COc1c(F)c(F)cc(F)c1F)n1cc([C@@](C)(NCc2ccc3ncccc3c2)C2CCCCC2)nn1 (some centres undefined) | – | 58000 M⁻¹ s⁻¹ | 0.037 s⁻¹ | 1.22 µM | – | – | – | – | – | – | – | – | –
6 | CC(C(=O)COc1c(F)c(F)cc(F)c1F)n1cc([C@@](C)(NCc2ccc3ncccc3c2)C(C)C)nn1 (some centres undefined) | – | 12300 M⁻¹ s⁻¹ | 0.043 s⁻¹ | 6.76 µM | – | – | – | – | – | – | – | – | –
7 | CCC(C(=O)COc1c(F)c(F)cc(F)c1F)n1cc([C@@](C)(NCc2ccc3ncccc3c2)C(C)C)nn1 (some centres undefined) | 8.3 µM | 124000 M⁻¹ s⁻¹ | 0.066 s⁻¹ | 1.04 µM | > 10 µM | – | – | – | – | – | – | – | –

Second part, led by results:

Row | IC50 (Trypanosoma cruzi [1]) | Ratio [10] | Kinact [11] | Ki (Cruzipain) | Compound | IC50 [2] | Activity (Trypanosoma cruzi [3]) | Activity (Trypanosoma cruzi [4]) | Activity (Trypanosoma cruzi [5]) | Activity (Trypanosoma cruzi [6]) | Activity (Trypanosoma cruzi [7]) | Activity (Trypanosoma cruzi [8]) | Activity (Mus musculus) | Activity (Trypanosoma cruzi [9])
8 | 5.8 µM | 522000 M⁻¹ s⁻¹ | 0.096 s⁻¹ | 0.35 µM | CCC(C(=O)COc1c(F)c(F)cc(F)c1F)n1cc([C@@](C)(NCc2ccc3ncccc3c2)C2CCC2)nn1 (mixture of isomers) | > 10 µM | – | – | – | – | – | – | – | –
9 | 5.7 µM | 487000 M⁻¹ s⁻¹ | 0.048 s⁻¹ | 0.19 µM | CCC(C(=O)COc1c(F)c(F)cc(F)c1F)n1cc([C@](C)(CC(C)C)NCc2ccc3ncccc3c2)nn1 (some centres undefined) | > 10 µM | – | – | – | – | – | – | – | –
10 | 4.1 µM | 680000 M⁻¹ s⁻¹ | 0.047 s⁻¹ | 0.13 µM | CCCCC(C(=O)COc1c(F)c(F)cc(F)c1F)n1cc([C@@](C)(NCc2ccc3ncccc3c2)C2CCC2)nn1 (some centres undefined) | > 10 µM | – | – | – | – | – | – | – | –
